Measured values: BindingDB's records for doi:10.1021/jm00109a027 (University of Minnesota, 1991)

What was measured:
[1] = biological target: Kappa-type opioid receptor (Cavia porcellus, UniProt P41144); assay: Compound was evaluated for the binding affinity to opioid receptor kappa using [3H]-EK as radioligand in guinea pig brain membrane
Method in brief: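 Radioligand displacement in guinea pig brain membranes, modified from an earlier published method. [3H]EK was used with 1 μM DAMGO present to block μ sites.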

Mu-type opioid receptor = Mu-type opioid receptor (Cavia porcellus, UniProt P97266); assay: Compound was evaluated for the binding affinity to Opioid receptor mu using [3H]DAMGO as radioligand in guinea pig brain membrane
[2] = Compound was evaluated for the binding affinity to opioid receptor delta

Kappa-type opioid receptor, sequence (P41144 whole entry): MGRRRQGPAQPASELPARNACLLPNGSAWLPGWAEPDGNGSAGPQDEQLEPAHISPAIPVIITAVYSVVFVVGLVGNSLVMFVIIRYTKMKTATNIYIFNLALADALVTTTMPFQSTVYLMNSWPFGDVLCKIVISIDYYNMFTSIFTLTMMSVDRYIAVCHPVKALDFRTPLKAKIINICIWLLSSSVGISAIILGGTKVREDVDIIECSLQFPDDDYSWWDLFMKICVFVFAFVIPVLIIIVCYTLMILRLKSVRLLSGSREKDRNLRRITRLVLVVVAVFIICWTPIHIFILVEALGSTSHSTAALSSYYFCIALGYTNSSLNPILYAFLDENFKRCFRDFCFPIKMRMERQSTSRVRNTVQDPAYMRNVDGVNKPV
Mu-type opioid receptor, sequence (P97266 whole entry): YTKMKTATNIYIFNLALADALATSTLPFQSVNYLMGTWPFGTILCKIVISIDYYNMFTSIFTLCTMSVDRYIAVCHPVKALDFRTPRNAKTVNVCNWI

Row | Structure (SMILES) | Ki [1] [nM] | Ki (Mu-type opioid receptor) [nM] | Ki [2] [nM]
1 | Oc1ccc2c3c1O[C@H]1c4nc5ccccc5nc4C[C@@]4(O)[C@@H](C2)N(CC2CC2)CC[C@]314 | 191 | 7.3 | –
2 | Cn1c2c(c3c1[C@@H]1Oc4c(O)ccc5c4[C@@]14CCN(CC1CC1)[C@H](C5)[C@]4(O)C3)CCCC2 | 203 | 16.8 | –
3 | Oc1ccc2c3c1O[C@H]1C(c4ccccc4)=CC[C@@]4(O)[C@@H](C2)N(CC2CC2)CC[C@]314 | 0.01 | 0.005 | –
4 | Oc1ccc2c3c1O[C@H]1C(c4c[nH]c5ccccc45)=CC[C@@]4(O)C(C2)N(CC2CC2)CC[C@]314 [4-cyclopropylmethyl-14-(1H-3-indolyl)-(1S,13S,17S)-12-oxa-4-azapentacyclo[9.6.1.01,13.05,17.07,18]octadeca-7(18),8,10,14-tetraene-10,17-diol] | – | – | 0.99
5 | Oc1ccc2c3c1O[C@H]1c4oc5ccccc5c4C[C@@]4(O)[C@@H](C2)N(CC2CC2)CC[C@]314 [CAS_111555-58-9] | 154 | 18.8 | –
